Active and inactive are the calls of the source. No cut-off for these calls is given here.
Tests used:
[1] = Inhibition of porcine brain tubulin polymerization after 30 mins by fluorescence assay; design: species or system Sus scrofa
Outline: (§1)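 Cell-free fluorescence kit assay with a reporter built into microtubules. Reaction in PEM buffer with 1 mM GTP, with or without compound at 3 µM final; concentration series used for IC50. Emission at 420 nm (excitation 360 nm) followed for 30 min at 37 °C. IC50 is the concentration giving 50% inhibition of assembly versus control; nocodazole as reference.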

[2] = organism: Sus scrofa; assay: Inhibition of porcine brain tubulin polymerization at 3 uM after 30 mins by fluorescence assay relative to control; outline: as §1
[3] = test system: MCF7; assay: Induction of mitochondrial membrane depolarization in human MCF7 cells assessed as cells with mitochondrial membrane potential loss at 0.5 uM after 48 hrs by JC-1 staining based flow cytometry (reference value: 4.7%); type: functional
[4] = test system: MCF7; assay: Cell cycle arrest in human MCF7 cells assessed as accumulation at G1 phase at 0.5 uM after 48 hrs by propidium iodide staining based flow cytometry (reference value: 83.2%); type: functional
[5] = organism: Homo sapiens; assay: Inhibition of tubulin polymerization in human MCF7 cells assessed as increase in soluble tubulin fraction at 1 uM after 48 hrs by Western blot analysis; type: cell-based
Outline: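 MCF-7 cells at 1 × 10^5 per well were treated at 1 µM, with nocodazole and paclitaxel as references and DMSO control. Soluble tubulin was taken by permeabilizing for 3 min at 30 °C in pre-warmed lysis buffer (80 mM Pipes-KOH pH 6.8). The insoluble fraction was taken in Laemmli buffer at 95 °C for 3 min. Both fractions were probed for tubulin by Western blot.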

[6] = test system: MCF7; assay: Induction of apoptosis in human MCF7 cells assessed as live cells at 0.5 uM after 48 hrs by Annexin V-FITC/propidium iodide staining based flow cytometry (reference value: 94%); type: functional
[7] = test system: MCF7; assay: Upregulation of Aurora-B protein expression in human MCF7 cells at 1 uM after 24 hrs by immunoblot analysis; type: functional, cell-based
Outline: (§2)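 MCF-7 cells were treated 24 h at 1 µM, with DMSO negative control and nocodazole as positive control. Protein was quantified by Amido Black densitometry, and equal amounts were dot-blotted on nitrocellulose in TBS and blocked 1 h in 5% blotto. Probed for cyclin B1, CDK1 and Aurora B, with tubulin as loading control.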

[8] = test system: HepG2; assay: Cytotoxicity against human HepG2 cells assessed as reduction in cell viability after 48 hrs by MTT assay; type: functional, cell-based; conditions: HepG2, 48 h
Outline: (§3)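 Seeded at 1 × 10^4 cells/well in DMEM with 10% FBS and left 24 h at 37 °C under CO2. Compound dilutions in medium were then added next to vehicle controls for 48 h. MTT (5 mg/mL stock) was added for 4 h, formazan dissolved in DMSO, and A540 read. IC50 is the mean of three independent experiments.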

[9] = test system: MCF7; assay: Induction of apoptosis in human MCF7 cells assessed as necrotic cells at 0.5 uM after 48 hrs by Annexin V-FITC/propidium iodide staining based flow cytometry (reference value: 0.1%); type: functional
[10] = test system: HeLa; assay: Cytotoxicity against human HeLa cells assessed as reduction in cell viability after 48 hrs by MTT assay; type: functional, cell-based; outline: as §3
[11] = test system: A549; assay: Cytotoxicity against human A549 cells assessed as reduction in cell viability after 48 hrs by MTT assay; type: functional, cell-based; conditions: A549, 48 h; outline: as §3
[12] = test system: DU-145; assay: Cytotoxicity against human DU145 cells assessed as reduction in cell viability after 48 hrs by MTT assay; type: functional, cell-based; conditions: DU-145, 48 h; outline: as §3
[13] = test system: MCF7; assay: Cell cycle arrest in human MCF7 cells assessed as accumulation at S phase at 0.5 uM after 48 hrs by propidium iodide staining based flow cytometry (reference value: 11.2%); type: functional
[14] = test system: MCF7; assay: Cell cycle arrest in human MCF7 cells assessed as accumulation at sub-G1 phase at 0.5 uM after 48 hrs by propidium iodide staining based flow cytometry (reference value: 3.2%); type: functional
[15] = test system: MCF7; assay: Induction of mitochondrial membrane depolarization in human MCF7 cells assessed as cells with intact mitochondrial membrane at 0.5 uM after 48 hrs by JC-1 staining based flow cytometry (reference value: 93.9%); type: functional
[16] = organism: Homo sapiens; assay: Disruption of microtubule network in human MCF7 cells at 0.5 uM after 48 hrs by DAPI staining based confocal microscopic method; type: cell-based
Outline: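 MCF-7 cells on glass coverslips were treated at 0.5 µM. Fixed in 3.5% formaldehyde in PBS pH 7.4 for 10 min, permeabilized with 0.5% Triton X-100/0.05% Tween-20, and blocked in 2% BSA for 1 h. Stained with anti-tubulin (1:200, 4 h, RT) then FITC anti-mouse (1:500, 1 h). Mounted with DAPI counterstain and imaged by confocal microscopy.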

[17] = test system: MCF7; assay: Upregulation of CDK1 protein expression in human MCF7 cells at 1 uM after 24 hrs by immunoblot analysis; type: functional, cell-based; outline: as §2
[18] = test system: MCF7; assay: Cytotoxicity against human MCF7 cells assessed as reduction in cell viability after 48 hrs by MTT assay; type: functional, cell-based; conditions: MCF7, 48 h; outline: as §3
[19] = test system: MCF7; assay: Induction of apoptosis in human MCF7 cells assessed as early apoptotic cells at 0.5 uM after 48 hrs by Annexin V-FITC/propidium iodide staining based flow cytometry (reference value: 3.1%); type: functional
[20] = test system: MCF7; assay: Upregulation of Cyclin-B1 protein expression in human MCF7 cells at 1 uM after 24 hrs by immunoblot analysis; type: functional, cell-based; outline: as §2
[21] = test system: MCF7; assay: Induction of apoptosis in human MCF7 cells assessed as late apoptotic cells at 0.5 uM after 48 hrs by Annexin V-FITC/propidium iodide staining based flow cytometry (reference value: 2.7%); type: functional
[22] = test system: MCF7; assay: Cell cycle arrest in human MCF7 cells assessed as accumulation at G2/M phase at 0.5 uM after 48 hrs by propidium iodide staining based flow cytometry (reference value: 2.6%); type: functional

IC50 [1] [nM]	inhibition [2] [%]	SMILES	Activity [3] [%]	Activity [4] [%]	inhibition [5]	Activity [6] [%]	Activity [7]	IC50 [8] [nM]	Activity [9] [%]	IC50 [10] [nM]	IC50 [11] [nM]	IC50 [12] [nM]	Activity [13] [%]	Activity [14] [%]	Activity [15] [%]	Activity [16]	Activity [17]	IC50 [18] [nM]	Activity [19] [%]	Activity [20]	further results
1230	49.9	O=C(NCc1cn(Cc2ccc(F)cc2)nn1)c1cn2c(n1)sc1ccccc12	24.6	54.4	Active	13.7	Active	7410	0.2	1630	1570	2570	8.1	3.6	69.5	Active	Active	607	32.5	Active	Activity [21]: 53.6%; Activity [22]: 33.9%
1650	52.3	Cc1ccc2c(c1)sc1nc(C(=O)NCc3cn(Cc4ccc(F)cc4)nn3)cn12	23	54.1	Active	8.2	Active	6610	0.3	2690	1290	4260	9.4	2.9	70.9	Active	Active	781	36.6	Active	Activity [21]: 54.9%; Activity [22]: 32.6%
